Key:
[1] = molecular target: T1, Vascular endothelial growth factor receptor 2 (Homo sapiens, UniProt P35968); experiment: Inhibition of recombinant GST-tagged VEGFR2 expressed in Sf9 insect cells after 120 mins by Kinase-Glo assay; format: cell-based
[2] = molecular target: Vascular endothelial growth factor receptor 1 (Homo sapiens, UniProt P17948); experiment: Inhibition of recombinant GST-tagged VEGFR1 expressed in Sf9 insect cells after 120 mins by Kinase-Glo assay
In short: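 GST-VEGFR1 (R781–I1338) or GST-VEGFR2 (V789–V1356) kinase domain, 50–100 ng, from Sf9 cells. Read-out was Kinase-Glo Plus luminescence.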

MOLM-13 = experiment: Antiproliferation activity against human MOLM13 cells expressing FLT3 mutation assessed as cell viability after 72 hrs by MTS method; format: functional; conditions: MOLM-13, 72 h
[3] = molecular target: T2, Receptor-type tyrosine-protein kinase FLT3 (Homo sapiens, UniProt P36888); experiment: Inhibition of GST-tagged FLT3 expressing wild type kinase domain expressed in Sf9 insect cells after 4 hrs by Kinase-Glo assay
T2 sequence (P36888 whole entry): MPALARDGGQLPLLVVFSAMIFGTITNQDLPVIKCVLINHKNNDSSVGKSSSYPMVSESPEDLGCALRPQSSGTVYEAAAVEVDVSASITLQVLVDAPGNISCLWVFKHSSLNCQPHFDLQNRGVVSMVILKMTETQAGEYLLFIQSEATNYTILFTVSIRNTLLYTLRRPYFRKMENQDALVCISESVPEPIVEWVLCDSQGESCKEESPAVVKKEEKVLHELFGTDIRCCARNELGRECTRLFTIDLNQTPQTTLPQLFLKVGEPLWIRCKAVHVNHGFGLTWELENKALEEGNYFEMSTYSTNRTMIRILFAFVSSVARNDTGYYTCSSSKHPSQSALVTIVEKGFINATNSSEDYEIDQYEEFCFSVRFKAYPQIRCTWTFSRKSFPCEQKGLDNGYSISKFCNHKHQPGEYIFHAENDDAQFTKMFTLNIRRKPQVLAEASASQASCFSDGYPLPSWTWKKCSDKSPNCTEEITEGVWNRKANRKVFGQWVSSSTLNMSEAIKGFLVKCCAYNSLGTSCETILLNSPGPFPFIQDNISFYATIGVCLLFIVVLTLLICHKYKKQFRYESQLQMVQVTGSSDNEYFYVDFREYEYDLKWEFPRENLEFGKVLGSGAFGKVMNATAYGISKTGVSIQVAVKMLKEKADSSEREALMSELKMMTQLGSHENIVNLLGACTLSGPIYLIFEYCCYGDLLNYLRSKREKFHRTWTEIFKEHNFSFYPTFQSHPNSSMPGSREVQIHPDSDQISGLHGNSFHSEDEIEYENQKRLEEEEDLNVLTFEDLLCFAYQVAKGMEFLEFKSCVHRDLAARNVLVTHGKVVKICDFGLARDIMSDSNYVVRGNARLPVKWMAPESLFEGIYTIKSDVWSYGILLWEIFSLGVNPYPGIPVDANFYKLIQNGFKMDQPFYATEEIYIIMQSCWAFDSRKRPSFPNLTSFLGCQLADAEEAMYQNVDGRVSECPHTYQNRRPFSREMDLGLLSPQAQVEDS

Aurora kinase A = molecular target: T3, Aurora kinase A (Homo sapiens, UniProt O14965); experiment: Inhibition of recombinant GST-tagged Aurora A expressed in Sf9 insect cells after 90 mins by Kinase-Glo assay
T3 sequence (O14965 whole entry): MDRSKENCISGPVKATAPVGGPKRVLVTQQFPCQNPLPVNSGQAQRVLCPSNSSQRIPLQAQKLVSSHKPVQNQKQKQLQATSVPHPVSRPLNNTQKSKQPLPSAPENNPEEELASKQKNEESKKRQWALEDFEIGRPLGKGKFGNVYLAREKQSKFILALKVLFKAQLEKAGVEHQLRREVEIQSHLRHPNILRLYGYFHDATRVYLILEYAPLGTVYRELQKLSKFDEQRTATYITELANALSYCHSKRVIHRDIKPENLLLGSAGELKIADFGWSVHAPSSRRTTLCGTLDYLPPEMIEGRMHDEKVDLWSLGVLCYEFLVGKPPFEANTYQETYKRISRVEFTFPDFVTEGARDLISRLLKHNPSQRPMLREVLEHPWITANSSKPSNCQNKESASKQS
In short: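 GST-Aurora A kinase domain (S123–S401, 150 ng) from Sf9 cells. Buffer was 50 mM Tris-HCl pH 7.4 with 10 mM NaCl, 10 mM MgCl2, 0.01% BSA and 1 mM DTT. Kinase-Glo Plus was added for 20 min at 25 °C before the luminescence read.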

[4] = molecular target: T1, Vascular endothelial growth factor receptor 2; experiment: Inhibition of recombinant GST-tagged VEGFR2 expressed in Sf9 insect cells at 1 uM after 120 mins by Kinase-Glo assay
[5] = molecular target: Aurora kinase A (Homo sapiens) (UniProt O14965); experiment: Inhibition of recombinant GST-tagged Aurora A expressed in Sf9 insect cells at 1 uM after 90 mins by Kinase-Glo assay
[6] = molecular target: Receptor-type tyrosine-protein kinase FLT3 (Homo sapiens) (UniProt P36888); experiment: Inhibition of GST-tagged FLT3 expressing wild type kinase domain expressed in Sf9 insect cells at 1 uM after 4 hrs by Kinase-Glo assay
MOLT-4 = experiment: Antiproliferation activity against human MOLT4 after 72 hrs by MTS method; format: functional; conditions: MOLT-4, 72 h
MV4-11 = experiment: Antiproliferation activity against FLT3/ITD harboring human MV4-11 cells after 72 hrs by MTS method; format: functional; conditions: MV4-11, 72 h
K562 = experiment: Antiproliferation activity against human K562 cells expressing wild type BCR/ABL after 72 hrs by MTS method; format: functional; conditions: K562, 72 h
[7] = Antiproliferation activity against human RS4:11 cells expressing wild type FLT3 after 72 hrs by MTS method; format: functional; conditions: RS4-11, 72 h
[8] = Volume of distribution at steady state in Sprague-Dawley rat at 5 mg/kg, iv; format: ADME, organism-based; set-up: dose 5 mg/kg, route intravenous; conditions: in vivo, read-out: Vdss
[9] = Half life in Sprague-Dawley rat at 5 mg/kg, iv; format: ADME, organism-based; set-up: dose 5 mg/kg, route intravenous; conditions: in vivo
Mus musculus [10] = experiment: Toxicity in normal mouse assessed as reduction of body weight at 50 mg/kg, iv for continuous 5 days; conditions: in vivo, 120 h
[11] = AUC (0 to infinity) in Sprague-Dawley rat at 5 mg/kg, iv; format: ADME, organism-based; set-up: time infinity, dose 5 mg/kg, route intravenous; conditions: plasma
[12] = Clearance in Sprague-Dawley rat at 5 mg/kg, iv; format: ADME, organism-based; set-up: dose 5 mg/kg, route intravenous; conditions: in vivo
Mus musculus [13] = experiment: Toxicity in athymic nu/nu nude mouse assessed as lethality at 50 mg/kg, iv for continuous 5 days; format: organism-based; set-up: dose 50 mg/kg, route intravenous; conditions: in vivo, 120 h

Chain of Vascular endothelial growth factor receptor 1 (P17948 whole entry, the tested form may be a part): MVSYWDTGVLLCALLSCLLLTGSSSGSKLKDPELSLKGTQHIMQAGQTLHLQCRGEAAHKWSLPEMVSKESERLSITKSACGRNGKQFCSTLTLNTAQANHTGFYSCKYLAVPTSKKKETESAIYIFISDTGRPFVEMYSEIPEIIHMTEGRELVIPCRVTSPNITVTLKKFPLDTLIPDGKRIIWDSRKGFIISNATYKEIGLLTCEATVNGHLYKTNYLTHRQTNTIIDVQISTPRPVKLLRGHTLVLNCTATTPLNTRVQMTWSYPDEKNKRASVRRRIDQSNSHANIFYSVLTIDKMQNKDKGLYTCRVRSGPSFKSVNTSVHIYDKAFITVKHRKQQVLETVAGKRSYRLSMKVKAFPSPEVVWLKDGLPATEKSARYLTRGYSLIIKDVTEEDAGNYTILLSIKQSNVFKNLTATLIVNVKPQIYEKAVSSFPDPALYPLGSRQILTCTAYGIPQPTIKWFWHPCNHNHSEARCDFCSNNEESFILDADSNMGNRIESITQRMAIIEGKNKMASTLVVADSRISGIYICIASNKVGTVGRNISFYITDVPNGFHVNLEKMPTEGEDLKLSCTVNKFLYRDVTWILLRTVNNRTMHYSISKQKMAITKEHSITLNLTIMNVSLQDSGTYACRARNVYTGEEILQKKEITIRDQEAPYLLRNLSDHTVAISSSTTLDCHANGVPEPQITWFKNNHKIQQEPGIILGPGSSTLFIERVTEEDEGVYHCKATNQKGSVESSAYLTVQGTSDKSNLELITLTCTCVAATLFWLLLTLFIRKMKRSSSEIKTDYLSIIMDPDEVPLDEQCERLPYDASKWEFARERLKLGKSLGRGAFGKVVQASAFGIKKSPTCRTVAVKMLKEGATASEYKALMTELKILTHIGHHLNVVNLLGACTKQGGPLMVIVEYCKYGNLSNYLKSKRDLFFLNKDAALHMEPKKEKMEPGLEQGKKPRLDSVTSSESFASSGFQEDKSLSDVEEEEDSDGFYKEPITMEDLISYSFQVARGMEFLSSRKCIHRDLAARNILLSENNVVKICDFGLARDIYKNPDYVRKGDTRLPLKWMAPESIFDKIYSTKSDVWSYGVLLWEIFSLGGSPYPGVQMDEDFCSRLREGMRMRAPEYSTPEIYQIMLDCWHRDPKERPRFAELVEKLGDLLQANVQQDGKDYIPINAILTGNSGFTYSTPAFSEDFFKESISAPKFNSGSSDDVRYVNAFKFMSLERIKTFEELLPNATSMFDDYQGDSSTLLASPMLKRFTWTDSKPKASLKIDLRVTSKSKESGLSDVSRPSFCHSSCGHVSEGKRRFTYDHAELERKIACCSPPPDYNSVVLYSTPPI
T1 sequence (P35968 whole entry): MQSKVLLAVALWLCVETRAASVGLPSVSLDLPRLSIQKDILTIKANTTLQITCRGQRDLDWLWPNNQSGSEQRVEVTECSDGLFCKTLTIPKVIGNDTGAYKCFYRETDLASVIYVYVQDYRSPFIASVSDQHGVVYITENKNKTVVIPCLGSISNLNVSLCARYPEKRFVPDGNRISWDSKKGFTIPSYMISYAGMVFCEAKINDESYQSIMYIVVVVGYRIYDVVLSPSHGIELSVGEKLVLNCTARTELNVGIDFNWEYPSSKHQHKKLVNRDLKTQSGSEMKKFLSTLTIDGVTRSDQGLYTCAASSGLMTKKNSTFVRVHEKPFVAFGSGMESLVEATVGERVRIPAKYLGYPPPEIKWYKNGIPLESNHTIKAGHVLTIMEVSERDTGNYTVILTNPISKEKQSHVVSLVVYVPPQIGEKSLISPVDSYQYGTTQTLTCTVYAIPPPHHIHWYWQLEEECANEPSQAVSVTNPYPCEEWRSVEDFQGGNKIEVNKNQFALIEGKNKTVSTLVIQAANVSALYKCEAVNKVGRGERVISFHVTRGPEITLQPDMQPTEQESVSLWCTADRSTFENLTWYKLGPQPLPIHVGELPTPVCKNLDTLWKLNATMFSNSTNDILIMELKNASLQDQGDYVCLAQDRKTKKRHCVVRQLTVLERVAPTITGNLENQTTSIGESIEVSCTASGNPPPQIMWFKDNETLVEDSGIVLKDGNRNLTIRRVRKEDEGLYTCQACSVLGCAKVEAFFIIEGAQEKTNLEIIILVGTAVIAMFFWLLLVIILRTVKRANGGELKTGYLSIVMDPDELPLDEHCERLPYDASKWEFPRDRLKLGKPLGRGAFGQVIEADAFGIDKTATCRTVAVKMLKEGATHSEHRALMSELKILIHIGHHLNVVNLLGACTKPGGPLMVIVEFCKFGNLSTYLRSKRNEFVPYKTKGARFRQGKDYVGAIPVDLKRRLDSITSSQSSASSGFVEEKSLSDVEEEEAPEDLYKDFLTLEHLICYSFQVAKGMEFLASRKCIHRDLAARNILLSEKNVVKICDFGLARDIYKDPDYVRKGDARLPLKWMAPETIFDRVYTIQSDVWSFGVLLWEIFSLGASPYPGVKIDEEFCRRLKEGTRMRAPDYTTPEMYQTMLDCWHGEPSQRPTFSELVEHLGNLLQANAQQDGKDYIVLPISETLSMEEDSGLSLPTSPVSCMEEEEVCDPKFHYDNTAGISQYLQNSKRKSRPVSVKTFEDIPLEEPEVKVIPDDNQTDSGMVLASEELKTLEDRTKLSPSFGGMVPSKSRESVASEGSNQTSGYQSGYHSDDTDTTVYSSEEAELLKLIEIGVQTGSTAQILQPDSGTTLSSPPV

Compound	IC50 [1]	IC50 [2]	GI50 (MOLM-13)	IC50 [3]	IC50 (Aurora kinase A)	other results
CCS(=O)(=O)Nc1cccc(-c2cc(NC(=O)c3ccc(N4CCN(C)CC4)cc3)[nH]n2)c1	> 1 µM	> 1 µM	0.033 µM	0.36 µM	> 1 µM	
Cc1nc(NCCN2CCOCC2)cc(Nc2cc(-c3cccc(NS(=O)(=O)c4ccccc4)c3)n[nH]2)n1	> 1 µM	> 1000 µM	0.46 µM	0.06 µM	> 1 µM	
CC(C)S(=O)(=O)Nc1cccc(-c2cc(NC(=O)c3ccc(N4CCN(C)CC4)cc3)[nH]n2)c1	> 1 µM	> 1 µM	0.044 µM	0.16 µM	> 1 µM	
O=C(Nc1cc(-c2cccc(NS(=O)(=O)c3ccccc3)c2)n[nH]1)c1cccc(C(F)(F)F)c1				> 1 µM		
CN1CCN(c2ccc(C(=O)Nc3cc(-c4cccc(NC(=O)Nc5ccccc5)c4)n[nH]3)cc2)CC1			0.15 µM	0.02 µM		
Cc1nc(NCCCN2CCOCC2)cc(Nc2cc(-c3cccc(NS(=O)(=O)c4ccccc4)c3)n[nH]2)n1		> 1 µM	0.38 µM	0.01 µM	0.68 µM	inhibition [4]: 55%
O=C(Nc1cc(-c2cccc(NS(=O)(=O)c3ccccc3)c2)n[nH]1)c1ccc(OCCN2CCOCC2)cc1	> 1 µM	> 1 µM	0.072 µM	0.07 µM		inhibition [5]: 50%
O=C(Nc1cc(-c2cccc(NS(=O)(=O)c3ccccc3)c2)n[nH]1)c1ccc(C(F)(F)F)cc1				> 1 µM		
O=C(O)c1cccc(C(=O)Nc2cc(-c3cccc(NS(=O)(=O)c4ccccc4)c3)n[nH]2)c1						inhibition [6]: 56%
CCCCS(=O)(=O)Nc1cccc(-c2cc(Nc3cc(N4CCN(C)CC4)nc(C)n3)[nH]n2)c1	> 1 µM	> 1 µM	0.16 µM	0.11 µM	> 1 µM	
O=C(Nc1cc(-c2cccc(NS(=O)(=O)c3ccccc3)c2)n[nH]1)c1cccc(N2CCOCC2)c1	> 1 µM	> 1 µM	0.26 µM	> 1 µM	> 1 µM	
COc1ccc(S(=O)(=O)Nc2cccc(-c3cc(NC(=O)c4ccc(N5CCN(C)CC5)cc4)[nH]n3)c2)cc1	0.16 µM	0.42 µM	0.05 µM	0.09 µM	> 1 µM	
CN1CCN(c2cccc(C(=O)Nc3cc(-c4cccc(NS(=O)(=O)c5ccccc5)c4)n[nH]3)c2)CC1	0.41 µM	> 1 µM	0.19 µM	0.065 µM	0.85 µM	
O=C(Nc1cc(-c2cccc(NS(=O)(=O)c3ccccc3)c2)n[nH]1)c1ccccc1						inhibition [6]: 54%
CNC(=O)c1cc(Oc2ccc(NC(=O)Nc3ccc(Cl)c(C(F)(F)F)c3)cc2)ccn1 [SORAFENIB]						GI50 (MOLT-4): 9 µM; GI50 (MV4-11): 0.03 µM; GI50 (K562): 6.2 µM; GI50 [7]: 9.4 µM
CN1CCN(c2ccc(C(=O)Nc3cc(-c4cccc(NS(=O)(=O)c5ccc(Cl)cc5)c4)n[nH]3)cc2)CC1	> 1 µM	0.57 µM	0.074 µM	0.12 µM	4.99 µM	
CCCS(=O)(=O)Nc1cccc(-c2cc(NC(=O)c3ccc(N4CCN(C)CC4)cc3)[nH]n2)c1	2.72 µM	2.61 µM	0.056 µM	0.1 µM	1.64 µM	
Cc1cccc(S(=O)(=O)Nc2cccc(-c3cc(Nc4cc(N5CCN(C)CC5)nc(C)n4)[nH]n3)c2)c1	> 1 µM	> 1 µM	0.078 µM	0.12 µM	> 1 µM	
O=C(Nc1cc(-c2cccc(NS(=O)(=O)c3ccccc3)c2)n[nH]1)c1ccc(N2CCOCC2)cc1	0.45 µM	> 1 µM	0.1 µM	0.029 µM	0.39 µM	
Cc1cccc(S(=O)(=O)Nc2cccc(-c3cc(NC(=O)c4ccc(N5CCN(C)CC5)cc4)[nH]n3)c2)c1	0.07 µM	0.14 µM	0.016 µM	0.007 µM	0.43 µM	Vd [8]: 2.6 L/kg; half-life [9]: 1.7 h; Activity (Mus musculus [10]): Toxic; AUC(0-inf) [11]: 1200 ng·h/mL; clearance [12]: 67.4 mL/min/kg; Activity (Mus musculus [13]): Toxic
O=C(O)c1ccc(C(=O)Nc2cc(-c3cccc(NS(=O)(=O)c4ccccc4)c3)n[nH]2)cc1						inhibition [6]: 61%
Cc1nc(Nc2cc(-c3cccc(NS(=O)(=O)c4ccccc4)c3)n[nH]2)cc(N2CCN(CCO)CC2)n1	0.14 µM	> 1 µM	0.024 µM	0.05 µM	0.17 µM	
CN1CCN(c2ccc(C(=O)Nc3cc(-c4cccc(NC(=O)c5ccccc5)c4)n[nH]3)cc2)CC1			0.21 µM	0.27 µM		
CN1CCN(c2ccc(C(=O)Nc3cc(-c4cccc(NS(=O)(=O)c5cccc(Cl)c5)c4)n[nH]3)cc2)CC1	0.25 µM	0.04 µM	0.039 µM	0.008 µM	1.71 µM	
Cc1ccc(S(=O)(=O)Nc2cccc(-c3cc(NC(=O)c4ccc(N5CCN(C)CC5)cc4)[nH]n3)c2)cc1	> 1 µM	> 1 µM	0.024 µM	0.015 µM		inhibition [5]: 50%
O=C(Nc1cc(-c2cccc(NS(=O)(=O)c3ccccc3)c2)n[nH]1)c1ccc(OCCN2CCCC2)cc1	0.2 µM	0.27 µM	0.025 µM	0.007 µM	1.17 µM	Vd [8]: 10.7 L/kg; half-life [9]: 9.9 h; Activity (Mus musculus [10]): Toxic; AUC(0-inf) [11]: 3940 ng·h/mL; clearance [12]: 22.3 mL/min/kg; Activity (Mus musculus [13]): Toxic
CN1CCN(c2ccc(C(=O)Nc3cc(-c4ccc(NS(=O)(=O)c5ccccc5)cc4)n[nH]3)cc2)CC1			0.05 µM	0.59 µM		
CN1CCN(c2ccc(C(=O)Nc3cc(-c4cccc(NS(=O)(=O)c5ccccc5)c4)n[nH]3)cc2)CC1	0.13 µM	0.21 µM	0.012 µM	0.013 µM	0.34 µM	Vd [8]: 15.5 L/kg; half-life [9]: 4.5 h; Activity (Mus musculus [10]): Toxic; AUC(0-inf) [11]: 551 ng·h/mL; clearance [12]: 102 mL/min/kg; Activity (Mus musculus [13]): Toxic
CN1CCN(c2ccc(C(=O)Nc3cc(-c4cccc(N)c4)n[nH]3)cc2)CC1			0.077 µM	0.014 µM		
